From ChEMBL document CHEMBL5325503, “Structure Guided Design, Synthesis, and Biological Evaluation of Oxetane-Containing Indole Analogues” (Bioorg Med Chem, 2023) come the findings set out here.

The term IC50 denotes the point on the concentration scale where inhibition reaches its midpoint. A high value points to weaker potency in that assay. As a reminder, the pIC50 is the negative decadic logarithm of the IC50, by convention in mol/L.

Test [1] concerns the target Tubulin (Bos taurus, UniProt Q6B856+Q862L2+Q862F3). Briefly: Inhibition of bovine brain tubulin polymerization preincubated for 15 mins followed by GTP addition and measured after 20 mins by turbidimetric analysis. The gist of the method: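 Mixtures (0.25 mL final) held 10 μM (1 mg/mL) bovine brain tubulin, 0.8 M monosodium glutamate pH 6.6, 4% DMSO and compound. Preincubated 15 min at 30 °C without GTP, chilled to 0 °C, then GTP added to 0.1 mM final. Warmed to 30 °C, turbidity followed at 350 nm for 20 min. IC50 = concentration halving polymerization extent at 20 min.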

Test [2] has as its system MCF7. In words: Cytotoxicity against human MCF7 cells assessed as inhibition of cell growth incubated for 48 hrs by SRB assay. As to conditions: MCF7, 48 h. It counts as functional, cell-based. (In general: In SRB staining, fixed cells bind dye roughly in proportion to their protein.)
Test [3] has as its system MCF7. In words: Cytotoxicity against human MCF7 cells assessed as inhibition of cell growth incubated for 96 hrs by SRB assay. As to conditions: MCF7, 96 h.
For test [4], the system named is PANC-1. Briefly: Cytotoxicity against human PANC-1 cells assessed as inhibition of cell growth incubated for 48 hrs by SRB assay. It counts as functional, cell-based. As to conditions: PANC-1, 48 h. In a few lines: (§1)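 Seeded at 12,000 cells/well in triplicate and grown 24 h at 37 °C, 5% CO2 in high-glucose DMEM with 10% FBS and 30 μg/mL gentamicin. Serial dilutions in medium from 10 mg/mL DMSO stocks, 48 h exposure. Fixed with TCA (6% final), SRB-stained, dye solubilized in 10 mM Tris, A530.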

Test [5] concerns PANC-1. Briefly: Inhibition of cell migration in human PANC-1 cells at 0.5 uM incubated for 1 to 40 hrs by scratch wound healing assay. It counts as functional, cell-based. As to conditions: time 1-40 hrs. In a few lines: (§2)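 About 1 × 10^5 cells seeded per well of a 6-well plate in DMEM with 10% heat-inactivated FBS and 30 μg/mL gentamicin at 37 °C, 5% CO2. Grown to 70–80% confluency, scratched with a 10 μL pipette tip, medium replaced. Two wells per condition at 0.5 or 1 μM, DMSO ≤0.2% final, with two control wells. Gap imaged by automated microscopy (4X) over 48 h.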

Test [6] deals with PANC-1. Briefly: Inhibition of cell migration in human PANC-1 cells at 1 uM incubated at 40 hrs by scratch wound healing assay. It counts as functional, cell-based. The gist of the method: as §2
In test [7] the test system is PANC-1. In words: Inhibition of cell migration in human PANC-1 cells at 0.5 to 1 uM incubated for 48 hrs by scratch wound healing assay. The following applies: dose 0.5-1 µM. It counts as functional, cell-based. The gist of the method:
as §2

For test [8], the system named is MDA-MB-231. In words: Cytotoxicity against human MDA-MB-231 cells assessed as inhibition of cell growth incubated for 48 hrs by SRB assay. It counts as functional, cell-based. The following applies: MDA-MB-231, 48 h. The gist of the method:
as §1

pIC50: −log10 of the molar value. The source made the active and inactive calls. No cut-off for these calls is given here.

On to `COc1ccc(-c2[nH]c3cc(Cl)ccc3c2C2(c3cc(OC)c(OC)c(OC)c3)COC2)cc1`, for which the half-inhibitory concentration (IC50) in test [1] is > 20000 nM. Further, the pIC50 in test [2] was 5.43.
Take `COc1cc(C2(c3c(-c4ccccc4)[nH]c4ccc(Br)cc34)COC2)cc(OC)c1OC`: in test [3], the pIC50 was 5.66. Also, in test [1], the IC50 is > 20000 nM.
As for `COc1cc(C2(c3c(-c4ccccc4)[nH]c4cc(Br)ccc34)COC2)cc(OC)c1OC`, the pIC50 in test [4] was 6.37; in test [3], 6.33; in test [8] it was 5.72. Moreover, the inhibition result in test [5], in test [6] and in test [7] was “Active” in each case. For the same compound, the IC50 in test [1] was > 20000 nM.
With `COc1cc(C2(c3c(-c4ccccc4)[nH]c4cc(Cl)ccc34)COC2)cc(OC)c1OC`, the pIC50 in test [4] was 5.96; in test [3] it was 6.08; in test [8] it was 5.66. Moreover, the IC50 in test [1] is > 20000 nM.
In the case of `COc1cc(C2(c3c(-c4ccccc4)[nH]c4c(OC)cccc34)COC2)cc(OC)c1OC`, the negative logarithm of the IC50 (pIC50) in test [4] was 6.36; in test [3], 6.11; in test [8], 5.52. Besides, the inhibition result in test [5], in test [6] and in test [7] was “Active” throughout. Further, in test [1], the IC50 is > 20000 nM.
Consider `COc1cc(C2(c3c(-c4ccccc4)[nH]c4ccccc34)COC2)cc(OC)c1OC`, for which, in test [3], the pIC50 is < 5.30. Further, the IC50 in test [1] was > 20000 nM.
For `COc1ccc(-c2[nH]c3ccccc3c2C2(c3cc(OC)c(OC)c(OC)c3)COC2)cc1`, in that order: < 5.30 and > 20000 nM.
For `COc1cccc(-c2[nH]c3ccccc3c2C2(c3cc(OC)c(OC)c(OC)c3)COC2)c1`, in that order: 5.32 and > 20000 nM.
Turning to `COc1ccc2c(C3(c4cc(OC)c(OC)c(OC)c4)COC3)c(-c3ccc(OC)c(O)c3)[nH]c2c1`, the IC50 in test [1] was > 20000 nM. The pIC50 in test [2] was 5.80.
For the compound `COc1cc(C2(c3c(-c4ccc(C)cc4)[nH]c4ccccc34)COC2)cc(OC)c1OC`, the pIC50 in test [3] is < 5.30. Also, the IC50 in test [1] was > 20000 nM.
For `COc1ccc2[nH]c(-c3ccc(C)cc3)c(C3(c4cc(OC)c(OC)c(OC)c4)COC3)c2c1`, in that order: < 5.30 and > 20000 nM.
`COc1cc(C2(c3c(-c4ccc(C)cc4)[nH]c4cc(Cl)ccc34)COC2)cc(OC)c1OC`: the pIC50 in test [3] is 5.57. Further, in test [1], the IC50 was > 20000 nM.
For `COc1cc(C2(c3c(-c4ccc(C)cc4)[nH]c4cc(Br)ccc34)COC2)cc(OC)c1OC`, in that order: 5.77 and > 20000 nM.
The like results for `COc1ccc2[nH]c(-c3ccccc3)c(C3(c4cc(OC)c(OC)c(OC)c4)COC3)c2c1` were, in that order, 5.49 and > 20000 nM.
